Test results as given in paper PMC8458982 (The Journal of Biological Chemistry, 2021).

Legend:
human TRPC6 (hTRPC6-WT) = human TRPC6 (hTRPC6-WT) (Homo sapiens, UniProt Q9Y210); test: whole-cell patch-clamp, hTRPC6-WT expressed in HEK293 cells; type: cell-based
Procedure, shortened: (§1)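 Transiently transfected HEK293 cells expressing mouse or human TRPC6 WT, or sequence-verified mouse point mutants, recorded 24–48 h post-transfection. Conventional whole-cell clamp at −60 mV and 23 °C, gap-free; test compound applied by Y-tube. Pipette: CsCl/HEPES/BAPTA, 400 nM free Ca2+, pH 7.2. Bath: NaCl-based, 2 mM CaCl2, pH 7.4. EC50 from Hill fit of concentration–current data. Mutant screen used current ratios (10/5 μM or 3/1 μM). At least 3 transfection batches.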

mTRPC6 mutant ^mE671C = biological target: T1, mTRPC6 mutant ^mE671C (Mus musculus, UniProt Q61143, E671C); test: whole-cell patch-clamp, mTRPC6 mutant E671C; type: cell-based
T1 sequence (Q61143 1-930 E671C): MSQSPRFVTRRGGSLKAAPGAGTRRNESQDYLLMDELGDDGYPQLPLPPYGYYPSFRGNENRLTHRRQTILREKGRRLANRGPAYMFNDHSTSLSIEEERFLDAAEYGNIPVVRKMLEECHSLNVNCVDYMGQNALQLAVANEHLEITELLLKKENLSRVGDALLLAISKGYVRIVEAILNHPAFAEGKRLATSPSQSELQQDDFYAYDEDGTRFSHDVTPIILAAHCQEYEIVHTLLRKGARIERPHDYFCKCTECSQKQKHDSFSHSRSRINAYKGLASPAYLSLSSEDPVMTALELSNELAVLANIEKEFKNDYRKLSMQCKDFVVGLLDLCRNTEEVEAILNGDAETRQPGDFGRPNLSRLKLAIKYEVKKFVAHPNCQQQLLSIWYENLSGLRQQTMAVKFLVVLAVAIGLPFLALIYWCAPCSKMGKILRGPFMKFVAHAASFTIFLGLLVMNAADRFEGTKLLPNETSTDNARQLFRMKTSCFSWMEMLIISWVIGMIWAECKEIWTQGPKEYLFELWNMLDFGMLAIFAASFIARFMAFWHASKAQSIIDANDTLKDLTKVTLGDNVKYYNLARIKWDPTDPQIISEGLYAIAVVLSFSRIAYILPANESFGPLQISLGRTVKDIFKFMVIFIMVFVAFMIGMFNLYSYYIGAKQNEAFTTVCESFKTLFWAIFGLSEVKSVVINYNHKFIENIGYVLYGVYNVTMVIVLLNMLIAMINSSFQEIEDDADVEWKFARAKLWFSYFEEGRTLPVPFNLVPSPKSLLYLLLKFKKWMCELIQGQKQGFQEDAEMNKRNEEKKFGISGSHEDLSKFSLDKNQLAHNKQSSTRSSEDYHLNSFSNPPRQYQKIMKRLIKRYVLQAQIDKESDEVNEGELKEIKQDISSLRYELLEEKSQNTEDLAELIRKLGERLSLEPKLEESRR
Procedure, shortened: as §1

mTRPC6 mutant ^mK675R = mTRPC6 mutant ^mK675R (Mus musculus, UniProt Q61143, K675R); test: whole-cell patch-clamp, mTRPC6 mutant K675R; type: cell-based
Procedure, shortened: as §1

mTRPC6 mutant ^mN701Q = mTRPC6 mutant ^mN701Q (Mus musculus, UniProt Q61143, N701Q); test: whole-cell patch-clamp, mTRPC6 mutant N701Q; type: cell-based
Procedure, shortened: as §1

mTRPC6 mutant ^mK697R = mTRPC6 mutant ^mK697R (Mus musculus, UniProt Q61143, K697R); test: whole-cell patch-clamp, mTRPC6 mutant K697R; type: cell-based
Procedure, shortened: as §1

mTRPC6 mutant ^mF640W = mTRPC6 mutant ^mF640W (Mus musculus, UniProt Q61143, F640W); test: whole-cell patch-clamp, mTRPC6 mutant F640W; type: cell-based
Procedure, shortened: as §1

mTRPC6 mutant ^mR463K = test: whole-cell patch-clamp, mTRPC6 mutant R463K; type: cell-based, mouse; conditions: ^mR463K (S1 pocket)
Procedure, shortened: as §1

mTRPC6 mutant ^mT487L = test: whole-cell patch-clamp, mTRPC6 mutant T487L; type: cell-based, mouse; conditions: ^mT487L (S1 pocket)
Procedure, shortened: as §1

mTRPC6 mutant ^mF490W = test: whole-cell patch-clamp, mTRPC6 mutant F490W; type: cell-based, mouse; conditions: ^mF490W (S1 pocket)
Procedure, shortened: as §1

mTRPC6 mutant ^mY657W = test: whole-cell patch-clamp, mTRPC6 mutant Y657W; type: cell-based, mouse; conditions: ^mY657W (S1 pocket)
Procedure, shortened: as §1

mTRPC6 mutant ^mV687L = test: whole-cell patch-clamp, mTRPC6 mutant V687L; type: cell-based, mouse; conditions: ^mV687L (S3 pocket)
Procedure, shortened: as §1

mTRPC6 mutant ^mL684V = mTRPC6 mutant ^mL684V (Mus musculus, UniProt Q61143, L684V); test: whole-cell patch-clamp, mTRPC6 mutant L684V; type: cell-based; conditions: ^mL684V (S3 pocket)
Procedure, shortened: as §1

mTRPC6 mutant ^mS685T = mTRPC6 mutant ^mS685T (Mus musculus, UniProt Q61143, S685T); test: whole-cell patch-clamp, mTRPC6 mutant S685T; type: cell-based; conditions: ^mS685T (S3 pocket)
Procedure, shortened: as §1

mTRPC6 mutant ^mF678W = mTRPC6 mutant ^mF678W (Mus musculus, UniProt Q61143, F678W); test: whole-cell patch-clamp, mTRPC6 mutant F678W; type: cell-based; conditions: saturated agonist
Procedure, shortened: as §1

mTRPC6 mutant ^mN701A = mTRPC6 mutant ^mN701A (Mus musculus, UniProt Q61143, N701A); test: whole-cell patch-clamp, mTRPC6 mutant N701A; type: cell-based; conditions: saturated agonist
Procedure, shortened: as §1

hTRPC6 mutant ^hE673D = hTRPC6 mutant ^hE673D (Homo sapiens, UniProt Q9Y210, E673D); test: whole-cell patch-clamp, hTRPC6 mutant E673D; type: cell-based
hTRPC6 mutant ^hK676R = hTRPC6 mutant ^hK676R (Homo sapiens, UniProt Q9Y210, K676R); test: whole-cell patch-clamp, hTRPC6 mutant K676R; type: cell-based
hTRPC6 mutant ^hN702Q = hTRPC6 mutant ^hN702Q (Homo sapiens, UniProt Q9Y210, N702Q); test: whole-cell patch-clamp, hTRPC6 mutant N702Q; type: cell-based
mTRPC6^W679F = mTRPC6^W679F (Mus musculus, UniProt Q61143, W679F); test: single-channel outside-out recording, mTRPC6 W679F; type: cell-based; conditions: 100 μM agonist, −60 mV
Procedure, shortened: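 Excised outside-out or inside-out patches (macro-patch or single-channel) from transfected HEK293 cells, 24–48 h post-transfection, 23 °C. Polished borosilicate pipettes of 8–12 MΩ; holding potential −60 mV. Same solutions as whole-cell recordings (CsCl-based internal, 400 nM free Ca2+, pH 7.2; NaCl-based external, pH 7.4). Sampled at 50 kHz, 2 kHz filter, low-pass 300 Hz; unitary current and conductance measured.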

TRPC3/6/7 = conditions: read-out: EC50 (concentration yielding half maximum response); measured by patch-clamp rather than calcium imaging; cited from earlier work

Chain of mTRPC6 mutant ^mN701Q (Q61143 whole entry N701Q): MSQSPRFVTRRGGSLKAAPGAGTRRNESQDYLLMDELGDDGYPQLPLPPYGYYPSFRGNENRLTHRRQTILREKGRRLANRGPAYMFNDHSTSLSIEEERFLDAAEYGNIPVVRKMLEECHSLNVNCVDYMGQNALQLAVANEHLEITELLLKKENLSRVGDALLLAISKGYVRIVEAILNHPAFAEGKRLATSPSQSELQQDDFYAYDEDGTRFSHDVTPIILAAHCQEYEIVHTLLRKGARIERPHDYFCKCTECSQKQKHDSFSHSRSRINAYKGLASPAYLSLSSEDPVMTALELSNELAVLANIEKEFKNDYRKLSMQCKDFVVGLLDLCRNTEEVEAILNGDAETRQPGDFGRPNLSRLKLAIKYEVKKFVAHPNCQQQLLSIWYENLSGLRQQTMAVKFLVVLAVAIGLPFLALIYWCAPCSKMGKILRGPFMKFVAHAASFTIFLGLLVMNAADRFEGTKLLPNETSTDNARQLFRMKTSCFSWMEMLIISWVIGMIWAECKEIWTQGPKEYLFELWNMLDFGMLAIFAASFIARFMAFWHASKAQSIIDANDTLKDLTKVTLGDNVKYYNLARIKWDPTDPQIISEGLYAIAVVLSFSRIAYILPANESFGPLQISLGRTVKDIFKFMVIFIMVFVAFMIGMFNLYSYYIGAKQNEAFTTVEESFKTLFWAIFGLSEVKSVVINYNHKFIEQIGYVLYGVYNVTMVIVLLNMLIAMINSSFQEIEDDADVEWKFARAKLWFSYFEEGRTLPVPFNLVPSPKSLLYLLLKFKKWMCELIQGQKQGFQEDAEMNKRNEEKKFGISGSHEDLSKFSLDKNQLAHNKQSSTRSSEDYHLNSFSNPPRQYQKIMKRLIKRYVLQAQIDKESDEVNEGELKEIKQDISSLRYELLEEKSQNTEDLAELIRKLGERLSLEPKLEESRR
Chain of mTRPC6 mutant ^mK675R (Q61143 whole entry K675R): as the sequence (Q61143 whole entry N701Q) above, with K675R, Q701N counted along it
Chain of mTRPC6 mutant ^mK697R (Q61143 whole entry K697R): as the sequence (Q61143 whole entry N701Q) above, with K697R, Q701N counted along it
Chain of hTRPC6 mutant ^hE673D (Q9Y210 whole entry E673D): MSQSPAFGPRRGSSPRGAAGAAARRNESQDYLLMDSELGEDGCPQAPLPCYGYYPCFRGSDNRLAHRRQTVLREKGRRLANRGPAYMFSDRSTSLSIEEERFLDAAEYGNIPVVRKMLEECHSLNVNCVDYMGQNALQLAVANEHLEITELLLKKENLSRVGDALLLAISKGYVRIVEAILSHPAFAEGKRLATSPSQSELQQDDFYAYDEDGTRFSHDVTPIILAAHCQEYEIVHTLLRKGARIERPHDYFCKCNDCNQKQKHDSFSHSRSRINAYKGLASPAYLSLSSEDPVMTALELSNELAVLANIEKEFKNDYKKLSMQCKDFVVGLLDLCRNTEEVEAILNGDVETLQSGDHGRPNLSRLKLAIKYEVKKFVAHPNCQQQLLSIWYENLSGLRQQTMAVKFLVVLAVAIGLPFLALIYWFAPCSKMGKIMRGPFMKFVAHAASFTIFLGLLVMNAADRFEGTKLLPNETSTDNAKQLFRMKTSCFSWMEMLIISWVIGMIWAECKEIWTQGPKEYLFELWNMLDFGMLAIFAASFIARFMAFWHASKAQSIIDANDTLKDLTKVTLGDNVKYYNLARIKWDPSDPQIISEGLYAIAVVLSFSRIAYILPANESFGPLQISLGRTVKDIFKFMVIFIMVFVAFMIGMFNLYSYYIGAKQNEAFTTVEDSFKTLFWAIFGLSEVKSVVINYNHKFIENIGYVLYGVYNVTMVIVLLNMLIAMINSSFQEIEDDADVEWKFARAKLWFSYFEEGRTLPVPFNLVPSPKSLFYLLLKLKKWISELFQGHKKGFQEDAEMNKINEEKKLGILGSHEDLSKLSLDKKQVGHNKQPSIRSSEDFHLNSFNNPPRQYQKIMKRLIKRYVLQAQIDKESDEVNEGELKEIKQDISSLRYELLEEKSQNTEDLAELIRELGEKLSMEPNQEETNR
Chain of mTRPC6 mutant ^mN701A (Q61143 whole entry N701A): as the sequence (Q61143 whole entry N701Q) above, with Q701A counted along it
Chain of mTRPC6 mutant ^mF640W (Q61143 whole entry F640W): as the sequence (Q61143 whole entry N701Q) above, with F640W, Q701N counted along it
Chain of hTRPC6 mutant ^hK676R (Q9Y210 whole entry K676R): as the sequence (Q9Y210 whole entry E673D) above, with D673E, K676R counted along it
Chain of mTRPC6^W679F (Q61143 whole entry W679F): as the sequence (Q61143 whole entry N701Q) above, with W679F, Q701N counted along it
Chain of mTRPC6 mutant ^mL684V (Q61143 whole entry L684V): as the sequence (Q61143 whole entry N701Q) above, with L684V, Q701N counted along it
Chain of human TRPC6 (hTRPC6-WT) (Q9Y210 whole entry): as the sequence (Q9Y210 whole entry E673D) above, with D673E counted along it
Chain of mTRPC6 mutant ^mF678W (Q61143 whole entry F678W): as the sequence (Q61143 whole entry N701Q) above, with F678W, Q701N counted along it
Chain of hTRPC6 mutant ^hN702Q (Q9Y210 whole entry N702Q): as the sequence (Q9Y210 whole entry E673D) above, with D673E, N702Q counted along it
Chain of mTRPC6 mutant ^mS685T (Q61143 whole entry S685T): as the sequence (Q61143 whole entry N701Q) above, with S685T, Q701N counted along it

SMILES: CCOC(=O)N1CCC(c2cc(O)n3nc(C)c(-c4ccc(F)cc4)c3n2)CC1 [M085, Ethyl 4-(3-(4-fluorophenyl)-7-hydroxy-2-methylpyrazolo[1,5-a]pyrimidin-5-yl)piperidine-1-carboxylate]
- EC50 (human TRPC6 (hTRPC6-WT)): 2.94 ± 0.7 µM
- EC50 (mTRPC6 mutant ^mE671C): 23.3 ± 6.86 µM
- ratio of M085 activation current I10 μM/I5 μM (mTRPC6 mutant ^mE671C; ^mE671C (S2 pocket)): 4.16 ± 0.87
- Imax (maximal current density) (mTRPC6 mutant ^mE671C; ^mE671C, 100 μM agonist): 24.09 ± 4.53 pA/pF
- agonist-mediated activation after DTNB treatment (mTRPC6 mutant ^mE671C; mTRPC6^E671C, DTNB 2 mM): completely inhibited
- agonist current after DTT removal of TNB moiety (mTRPC6 mutant ^mE671C; mTRPC6^E671C, after DTNB then DTT 10 mM): partially “recovered”
- EC50 (mTRPC6 mutant ^mK675R): 6.9 ± 2.36 µM
- Imax (maximal current density) (mTRPC6 mutant ^mK675R; ^mK675R, 100 μM agonist): 8.26 ± 0.62 pA/pF
- EC50 (mTRPC6 mutant ^mN701Q): 55.7 ± 15.2 µM
- Imax (maximal current density) (mTRPC6 mutant ^mN701Q; ^mN701Q, 100 μM agonist): 2.11 ± 1.04 pA/pF
- EC50 (mTRPC6 mutant ^mK697R): 14.1 ± 1.95 µM
- Imax (maximal current density) (mTRPC6 mutant ^mK697R; ^mK697R, 100 μM agonist): 25.58 ± 1.86 pA/pF
- EC50 (mTRPC6 mutant ^mF640W): 0.84 ± 0.27 µM
- ratio of M085 activation current I10 μM/I5 μM (mTRPC6 mutant ^mR463K): 1.54 ± 0.17
- ratio of M085 activation current I10 μM/I5 μM (mTRPC6 mutant ^mT487L): 1.26 ± 0.22
- ratio of M085 activation current I10 μM/I5 μM (mTRPC6 mutant ^mF490W): 1.91 ± 0.12
- ratio of M085 activation current I10 μM/I5 μM (mTRPC6 mutant ^mY657W): 1.68 ± 0.24
- ratio of M085 activation current I10 μM/I5 μM (mTRPC6 mutant ^mV687L): 1.13 ± 0.26
- agonistic effect (mTRPC6 mutant ^mL684V): loss of agonistic effect
- agonistic effect (mTRPC6 mutant ^mS685T): loss of agonistic effect
- agonist-induced current (channel function) (mTRPC6 mutant ^mF678W): complete loss of function
- agonist-induced current (mTRPC6 mutant ^mN701A): disappearance
- EC50 (hTRPC6 mutant ^hE673D): 22.1 ± 5.46 µM
- EC50 (hTRPC6 mutant ^hK676R): 44 ± 5.75 µM
- EC50 (hTRPC6 mutant ^hN702Q): 54.5 ± 6.53 µM
- unit current (mTRPC6^W679F): did not record unit currents
- EC50 (TRPC3/6/7): 4.66 ± 0.03 µM
